# MsrA act = activators of bovine methionine sulfoxide reductase A | 360,000 tested, 0.3% active | purified bovine MsrA, absorbance read-out | AID 602163 | activation, % at 10.6 µM; in the data active = activation above about 7.5%;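 also: 0% = vehicle and 100% = reference activator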
# AHR act = activators of human aryl hydrocarbon receptor; AHR-responsive luciferase reporter cells, luminescence; 320,000 tested, 2.5% active; AID 2796; activation, % at 5 µM; P35869; in the data active = activation above about 47%;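 also: 0% = vehicle wells and 100% = reference agonist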
# Target sequence (P35869 whole entry, looked up): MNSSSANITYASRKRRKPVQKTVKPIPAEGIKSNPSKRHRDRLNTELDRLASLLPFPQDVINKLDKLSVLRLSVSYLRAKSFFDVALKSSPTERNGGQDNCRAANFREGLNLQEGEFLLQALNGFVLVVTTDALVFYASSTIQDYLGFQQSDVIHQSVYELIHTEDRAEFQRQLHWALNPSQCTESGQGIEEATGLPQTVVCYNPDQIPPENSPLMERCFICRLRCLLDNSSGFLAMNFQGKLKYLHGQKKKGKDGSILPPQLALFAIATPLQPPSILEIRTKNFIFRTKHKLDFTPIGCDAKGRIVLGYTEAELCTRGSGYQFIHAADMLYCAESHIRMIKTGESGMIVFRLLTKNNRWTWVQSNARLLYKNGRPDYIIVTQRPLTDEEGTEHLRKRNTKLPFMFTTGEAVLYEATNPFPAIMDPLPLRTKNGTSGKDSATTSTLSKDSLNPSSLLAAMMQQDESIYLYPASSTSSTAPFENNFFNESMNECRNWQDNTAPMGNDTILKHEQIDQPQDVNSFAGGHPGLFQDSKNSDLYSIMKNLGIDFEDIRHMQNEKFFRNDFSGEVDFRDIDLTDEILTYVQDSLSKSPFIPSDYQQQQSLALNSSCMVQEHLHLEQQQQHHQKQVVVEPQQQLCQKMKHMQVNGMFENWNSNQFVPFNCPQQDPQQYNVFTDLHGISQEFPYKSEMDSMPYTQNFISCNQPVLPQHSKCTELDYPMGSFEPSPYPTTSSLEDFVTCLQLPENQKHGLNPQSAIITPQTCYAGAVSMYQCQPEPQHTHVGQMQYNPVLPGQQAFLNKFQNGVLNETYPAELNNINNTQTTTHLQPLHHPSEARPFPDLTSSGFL
# MsrA inh = bovine MsrA inhibition. purified bovine MsrA, absorbance read-out. inhibition, % at 15.5 µM. 360,000 tested, 0.75% active; in the data active = inhibition above about 4.5%;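 also: 0% = vehicle wells with enzyme and 100% = reference inhibitor wells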
# TbMetRS inhib = Trypanosoma brucei MetRS inhibition; purified T. brucei MetRS, ATP depletion, Kinase-Glo luminescence; inhibition, % at 11.9 µM; 360,000 tested, 0.4% active; AID 624268;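 active = inhibition above a per-plate cutoff of the control wells' mean inhibition plus 3 SD, cut at about 5.5% in these data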;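 also: 0% = DMSO wells median and 100% = median of wells with control inhibitor compound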
#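 Dosing: 11.9 µM single point; system: parasite MetRS enzyme; technique: luminescence of leftover ATP; times: 15 min enzyme-compound preincubation, 2 h reaction, 10 min detection, 25 °C; replicates: each compound tested once; read-out basis: percent inhibition relative to median high and low control wells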
# HTR2A ag = mouse HTR2A agonism via beta-arrestin recruitment. P35363. CHO-K1 mHTR2A beta-arrestin complementation, luminescence; percent of 30 µM serotonin response. activation, % at 7.6 µM. 360,000 tested, 0.66% active;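 active = activation above a run cutoff, the mean activation of all tested compounds plus 3 SD, cut at about 14% in these data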;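 also: 0% = plate median of compound wells and 100% = 30 µM serotonin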
# AI-2 QS mod = modulates the Vibrio harveyi AI-2 quorum sensing system; Vibrio harveyi JMH597 AI-2 luminescence/OD600 ratio, 9 h; active compounds read low; strain lacks LuxN and CqsS sensors; 0 = neutral-control median; activity change, % at 7.5 µM; 300,000 tested, 0.4% active; AID 2094; in the data active = activity change below about -75%, passing the limit was not always enough;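 also: luminescence divided by OD600 gain over 9 h not by final OD600 alone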
# OPRM1 ag = OPRM1 agonism in mouse HTR2A counterscreen; shares compounds with HTR2A ag; U2OS OPRM1 beta-arrestin PathHunter, luminescence; DMSO 0%, DAMGO 9.3 µM 100%; activation, % at 9.3 µM; 2,300 tested, 5.3% active; AID 624380;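 active = mean activation above the mean of DMSO-only wells plus 3 SD, cut at about 0.5% in these data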
# HTR2A ag conf = confirmation of mouse HTR2A serotonin receptor agonists; shares compounds with HTR2A ag; CHO-K1 PathHunter beta-arrestin recruitment, luminescence; DMSO 0%, 30 µM serotonin 100%; activation, % at 7.6 µM; 2,300 tested, 19% active;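 active = mean activation across triplicates above the hit threshold derived in the original primary screen, cut at about 15% in these data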
# The depositor's hits bear a star; . = no result given. A selection: hits, their analogues and other compounds. The true share with any hit is near 4.4%.
SMILES,MsrA act,AHR act,MsrA inh,TbMetRS inhib,HTR2A ag,AI-2 QS mod,OPRM1 ag,HTR2A ag conf
CCS(=O)(=O)c1ccc(-c2csc(-c3ccccc3)n2)c(Cl)c1Cl,-13,20,1,0,16*,3,0,2
COc1cc(NC(=O)CN2C(=O)CN(C)C2=O)c(C)cc1[N+](=O)[O-],-4,0,2,0,-2,46,.,.
COc1ccc2c(c1)CCCC21NC(=O)N(CC(=O)NCc2cccs2)C1=O (centres undefined),-10,-1,0,-1,19*,.,0,1
CCOc1ccc(NS(=O)(=O)c2ccc(C(=O)N(C)CC(=O)Nc3ccccc3Br)cc2)cc1,0,.,0,0,2,.,.,.
CCOC(=O)Cc1c(-c2cccc(Cl)c2)nc2c3ccccc3ccn12,-3,.,-1,0,4,.,.,.
CC(=O)OCC(COC(C)=O)(CN1C(=O)c2ccccc2C1=O)CN1C(=O)c2ccccc2C1=O,.,.,1,.,.,.,.,.
O=C1CCc2cc(S(=O)(=O)Nc3cccc(Cl)c3)ccc2N1,-6,.,0,-1,-2,.,.,.
CN1CCc2c(sc(NC(=O)Cc3ccccc3)c2C#N)C1,-4,34,-1,-1,18*,14,0,69*
COc1ccc(Br)cc1CN1CCCCCC1,-1,0,-1,-1,-3,.,.,.
COc1ccc(-c2csc(NC(=O)Nc3ccccc3)n2)cc1,-14,3,-1,0,19*,18,0,7
O=C(CSc1n[nH]c(-c2ccccc2Cl)n1)NC1CCCCC1,-8,4,2,-1,-3,.,.,.
CCOc1cc(/C=N/Nc2nnc(C)n2N)ccc1O,5,13,4,1,-2,30,.,.
CCOc1ccc2nc(NC(=O)C3CSC4(C)CCC(=O)N34)sc2c1 (centres undefined),-2,4,0,-1,4,.,.,.
CC(CN1CCCCC1)C(=O)NNC(=O)C12CC3CC(CC(C3)C1)C2 (centres undefined),-4,-3,0,-1,16*,22,0,-3
Oc1ccccc1/C=N/n1c2ccccc2c2ccccc21,-4,20,-1,0,16*,5,0,2
Cc1nn(C)c(Cl)c1CN1CCN(C2CCCC2)C(CCO)C1 (centres undefined),-4,-1,0,-1,24*,6,-1,2
COC(=O)C[C@H]1C[C@H]2c3cc(NC(=O)C4CCOCC4)ccc3O[C@H]2[C@H](CO)O1,-7,.,1,-2,3,.,.,.
Nc1c(C(=O)C2CC2)sc2nc(-c3ccccc3)cc(C(F)(F)F)c12,-5,16,1,-1,5,27,.,.
Cc1cccc(C)c1NC(=O)N1CCN(c2nc3ccccc3s2)CC1,-1,-11,1,0,39*,11,0,0
O=C(COc1ccc(Cl)cc1)NCCS(=O)(=O)N1CCN(c2ccccc2F)CC1,3,1,0,0,16*,25,0,2
CC(CN1CCCCC1)OC(=O)/C=C/c1ccccc1 (centres undefined),-1,1,2,0,17*,9,-1,1
Cc1cc(C=O)c(C)n1-c1ccc(N2CCOCC2)cc1,-1,4,1,0,16*,26,-1,-2
CCN1C(=O)[C@H]2[C@@H](c3ccc(OC)cc3)N3C(=O)CN(CC4CC4)C(=O)[C@@]3(C)[C@H]2C1=O,-4,4,1,0,21*,12,0,-2
O=C1NN=C2CCCCCC12 (centres undefined),-8,.,1,0,3,.,.,.
NC(=O)c1ncn([C@@H]2O[C@H](C(=O)N3CCN(Cc4ccccn4)CC3)[C@@H](O)[C@H]2O)n1,.,.,-1,.,.,.,.,.
SMILES,MsrA act,AHR act,MsrA inh,TbMetRS inhib,HTR2A ag,AI-2 QS mod,OPRM1 ag,HTR2A ag conf
C/C(=N\Nc1ccccc1[N+](=O)[O-])c1ccccc1O,-10,38,1,-1,2,21,.,.
COc1cccc(CNC(=O)CCC(=O)N2Cc3cccc(OC)c3Oc3ncccc32)c1OC,-2,2,0,0,6,13,.,.
Cc1ccc2ncnc(Nc3ccccc3)c2c1,-1,37,1,-1,2,-26,.,.
COc1ccc(N2CC(C(=O)Nc3ccc(S(=O)(=O)N4CCCC4)cc3)CC2=O)cc1 (centres undefined),-7,0,-1,-1,15*,0,-1,-5
COc1cc(C#N)ccc1OC(=O)c1cccc(S(=O)(=O)N2CCN(C)CC2)c1,-9,3,0,-1,18*,7,-1,-6
COc1ccc(NC(=O)CCCCCn2nnc3ccccc3c2=O)cc1OC,-4,-1,0,-1,3,26,.,.
NC(=O)C1(NC(=O)[C@@H]2CC3(CC(c4cccc(NC(=O)[C@@H]5CCC(=O)N5)c4)=NO3)CN2C(=O)Cc2ccc(C(F)(F)F)cc2)CC1 (some centres undefined),-5,1,0,1,20*,5,-1,-2
CC1(C)CC(=O)C=C(NNC(=O)c2ccccc2O)C1,-5,4,3,-1,4,1,.,.
C#CCOCCOCCOCCNc1nc(N2CCOCC2)nc(N2CCN(C(=O)CCCCCCCCCCNC(=O)[C@@H](CCC(=O)O)n3cc(CCCCCN)nn3)CC2)n1,-8,1,1,0,15*,.,-1,-2
Cc1ccc(CNCC(O)(c2ccccc2)c2ccccc2)cc1,-1,2,2,0,20*,24,0,-4
Cc1nn(-c2ccccc2)c2nc(N)c(C#N)c(-c3ccc(C(C)(C)C)cc3)c12,-6,-1,-1,0,10,32,.,.
CC(C)C(=O)NC(NCC1CCCO1)C(Cl)(Cl)Cl (centres undefined),0,0,0,0,17*,12,-1,-2
Cc1ccc(SCc2cc(=O)[nH]c(N3CCN(Cc4ccc5c(c4)OCO5)CC3)n2)cc1,-3,2,0,0,4,6,.,.

# Source: PubChem
